Assay results reported in ChEMBL document CHEMBL3259673, “Campechic acids A and B: anti-invasive polyether polyketides from a soil-derived Streptomyces” (J Nat Prod, 2014).
pIC50: −log10 of the molar value. ≈ marks a conversion by molar mass, not a printed value. Calls of active or inactive are those of the source. The rule behind the calls is not given here.

Columns and labels:
[1] = tested on: Micrococcus luteus; experiment: Antimicrobial activity against Micrococcus luteus ATCC 9343 after 20 hrs; format: functional; settings: ATCC 9343, 20 h
Method in brief: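 Micrococcus luteus was grown 20 h at 30 °C with shaking, then pelleted and suspended in saline at 1 × 10^5 cells/mL. It was then mixed 1:10 with Mueller Hinton broth plus compound in DMSO.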

[2] = Antiinvasive activity against mouse 26-L5 cells after 6 to 8 hrs by matrigel assay; format: functional, cell-based
Method in brief: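 Transwell chambers with 8.0-μm polycarbonate filters coated with Matrigel/fibronectin were used. Cells were fixed in methanol and stained with H&E. Non-invaded cells were swabbed off, and cells on the lower surface were counted in five fields per well. IC50 reported.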

[3] = tested on: Escherichia coli; experiment: Antimicrobial activity against Escherichia coli NIH-JC2 after 20 hrs; format: functional, organism-based
Method in brief: (§1)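 Broth microdilution. Overnight cultures (20 h, 30 °C, shaken) centrifuged and resuspended in saline at 1 × 10^5 cells/mL, diluted 1:10 into medium with sample in DMSO. C. albicans in yeast nitrogen base + 2% glucose, 30 °C. E. coli in Mueller Hinton broth, 37 °C. Growth read as A650 after 20 h. MIC reported.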

[4] = Selectivity index, ratio of IC50 for cytotoxicity against mouse 26-L5 cells to IC50 for antiinvasive activity against mouse 26-L5 cells; format: toxicity, cell-based; settings: read-out: Ratio IC50
[5] = tested on: Candida albicans; experiment: Antimicrobial activity against Candida albicans IFO1594 after 20 hrs; format: functional, organism-based; method in brief: as §1
[6] = Cytotoxicity against mouse 26-L5 cells after 24 hrs by crystal violet staining assay; format: cell-based
Method in brief: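 Colon 26-L5 cells (5 × 10^3/well) were seeded in RPMI with 1% FCS and graded compound concentrations. They were incubated 24 h at 37 °C under 5% CO2, washed with PBS and fixed in 20% formalin. Cells were stained 30 min with crystal violet, the dye was eluted in 30% acetic acid and A590 was read. IC50 reported.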

MIC [1] [µg/mL]	pIC50 [2]	SMILES	Activity [3]	selectivity ratio [4]	Activity [5]	pIC50 [6]
6.25 (≈ 9.2 µM)	8.26	CC[C@@H](C[C@@H](C)C[C@H](C)C[C@H](C)C(=O)O)C(=O)/C=C(\O)[C@H](C)C[C@H](C)C/C=C/[C@H](C)[C@@H](O)CC1CCC(C)(C2CCC(C)([C@@H](C)O)O2)O1 (stereo partly specified)	inactive	73	inactive	
6.25 (≈ 9.4 µM)	6.52	C[C@H](C/C=C/[C@H](C)[C@@H](O)CC1CCC(C)(C2CCC(C)([C@@H](C)O)O2)O1)C[C@@H](C)/C(O)=C/C(=O)[C@@H](C)C[C@@H](C)C[C@H](C)C[C@H](C)C(=O)O (stereo partly specified)	inactive	15	inactive	5.35
